Source: ChEMBL document CHEMBL1155272, “Nucleoside-5'-monophosphates as prodrugs of adenosine A2A receptor agonists activated by ecto-5'-nucleotidase” (J Med Chem, 2009)

Biological target: T1, 5'-nucleotidase (Rattus norvegicus) (UniProt P21588)
T1 sequence (whole entry): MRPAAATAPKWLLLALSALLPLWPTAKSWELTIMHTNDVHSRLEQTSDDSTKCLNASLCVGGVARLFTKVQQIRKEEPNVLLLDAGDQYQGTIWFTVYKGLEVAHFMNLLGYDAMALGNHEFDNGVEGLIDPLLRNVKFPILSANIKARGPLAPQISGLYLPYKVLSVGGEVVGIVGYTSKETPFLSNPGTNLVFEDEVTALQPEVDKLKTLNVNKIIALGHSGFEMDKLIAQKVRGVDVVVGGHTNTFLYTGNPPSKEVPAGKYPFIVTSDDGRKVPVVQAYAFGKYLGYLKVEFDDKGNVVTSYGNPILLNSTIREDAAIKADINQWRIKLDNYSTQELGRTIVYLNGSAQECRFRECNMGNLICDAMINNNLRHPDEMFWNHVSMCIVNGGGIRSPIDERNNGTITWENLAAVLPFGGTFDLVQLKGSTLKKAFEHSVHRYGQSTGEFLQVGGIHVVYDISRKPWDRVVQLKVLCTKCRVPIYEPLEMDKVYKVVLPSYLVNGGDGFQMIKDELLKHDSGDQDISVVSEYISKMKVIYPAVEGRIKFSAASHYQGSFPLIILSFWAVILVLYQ
Experiment: Activity at rat recombinant ecto-5'-nucleotidase expressed in baculovirus-infected insect Sf9 cells co-transfected with soluble glutathione-S-transferase assessed as compound dephosphorylation by capillary electrophoresis relative to AMP
Set-up: concentration or dose not given beside the values
How it was run: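 Purified GST-rat ecto-5'-NT fusion protein (baculovirus/insect cells, glutathione-agarose purified). 500 μM nucleoside monophosphate in 10 mM Hepes pH 7.4, 2 mM MgCl2, 1 mM CaCl2; 37 °C, 20 min; stopped at 99 °C for 5 min. Nucleoside product quantified by capillary electrophoresis (borate pH 9.1, UV 232 nm). Dephosphorylation expressed relative to AMP (100%). Two experiments, triplicate injections.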

| Structure (SMILES) | Activity [%] |
| --- | --- |
| Nc1nc(SCC2CCCCC2)nc2c1ncn2[C@@H]1O[C@H](COP(=O)(O)O)[C@@H](O)[C@H]1O | 71 |
| Nc1nc(SC2CCCCC2)nc2c1ncn2[C@@H]1O[C@H](COP(=O)(O)O)[C@@H](O)[C@H]1O | 28 |
| C#CCSc1nc(N)c2ncn([C@@H]3O[C@H](COP(=O)(O)O)[C@@H](O)[C@H]3O)c2n1 | 0 |
| Nc1nc(SCc2ccccc2)nc2c1ncn2[C@@H]1O[C@H](COP(=O)(O)O)[C@@H](O)[C@H]1O | 0 |
| Nc1nc(SCCc2ccccc2)nc2c1ncn2[C@@H]1O[C@H](COP(=O)(O)O)[C@@H](O)[C@H]1O | 0 |
| Nc1nc(SCCC2COCCO2)nc2c1ncn2[C@@H]1O[C@H](COP(=O)(O)O)[C@@H](O)[C@H]1O (some centres not stated) | 67 |
| Nc1nc(SCCC2OCCO2)nc2c1ncn2[C@@H]1O[C@H](COP(=O)(O)O)[C@@H](O)[C@H]1O | 104 |
| C=CCSc1nc(N)c2ncn([C@@H]3O[C@H](COP(=O)(O)O)[C@@H](O)[C@H]3O)c2n1 | 0 |
| CCCCCCSc1nc(N)c2ncn([C@@H]3O[C@H](COP(=O)(O)O)[C@@H](O)[C@H]3O)c2n1 | 84 |
| Nc1nc(SCCC2CCCCC2)nc2c1ncn2[C@@H]1O[C@H](COP(=O)(O)O)[C@@H](O)[C@H]1O | 96 |
| CCCSc1nc(N)c2ncn([C@@H]3O[C@H](COP(=O)(O)O)[C@@H](O)[C@H]3O)c2n1 | 47 |
| Nc1nc(SC2CCCC2)nc2c1ncn2[C@@H]1O[C@H](COP(=O)(O)O)[C@@H](O)[C@H]1O | 71 |
